# Source: ChEMBL document CHEMBL1125114, “Cardiotonic agents. 6. Histamine analogues as potential cardiovascular selective H2 agonists” (J Med Chem, 1990)
# Several values for one entry are separate records, joined by “and”; a condition that tells them apart may be missing. Equal entries are not always repeated. Activity calls are given as the source filed them. The rule behind the calls is not given here.
# Assays:
# [1] = Concentration which gives 20% increase in the force contraction in ferret papillary muscle; assay type: functional, Mustela putorius furo, Muscle tissue
# Procedure, shortened: (§1)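 Isolated ferret papillary muscle, force of contraction recorded over a dose-response range. C20 = concentration giving a 20% increase in contractile force. Single experiments reported individually; with three or more runs, mean and range given.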
# [2] = Concentration of compound which gives 20% increase in the force contraction in ferret papillary muscle.; assay type: functional, Mustela putorius furo, Muscle tissue
# Procedure, shortened: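 Ferret papillary muscle force of contraction. C20 is the concentration giving a 20% increase in force. Values come from individual experiments; where three or more runs were done, the mean and range are given. NR means not reached.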
# Mustela putorius furo [3] = species: Mustela putorius furo; assay: In vitro inotropy blocking studies in ferret papillary muscle in the presence of 10 uM cimetidine; NB-Not Blocked; assay type: functional, tissue-based; conditions: Muscle tissue
# Procedure, shortened: (§2)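 Ferret papillary muscle dose-response repeated in the presence of antagonist (cimetidine). A rise of at least 1 order of magnitude in the measured C20 was scored as a blocked inotropic response.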
# Cavia porcellus [4] = assay: In vivo percent change in air way overflow in guinea pig was determined at a dose of 10 mg/kg/hr; assay type: functional
# Cavia porcellus [5] = assay: In vivo percent change in total acid secretion in guinea pig was determined at a dose of 10 mg/kg/hr; assay type: functional
# Procedure, shortened: (§3)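 Pentobarbital-anesthetized guinea pigs with stomach ligated to contain gastric fluid. After 30 min stabilization, blood pressure, heart rate, LVEDP and LV dP/dtmax were recorded at 1-min intervals. Compound given by iv infusion for 60 min, then monitored 10 min more. Gastric contents were titrated against 0.1 N NaOH. Value is the average maximum % change from control in the 10 min after infusion, mean ± SEM.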
# Cavia porcellus [6] = assay: In vivo percent change in mean arterial pressure in guinea pig was determined at a dose of 10 mg/kg/hr; assay type: functional, Artery; procedure, shortened: as §3
# Mustela putorius furo [7] = species: Mustela putorius furo; assay: In vitro inotropy blocking studies in ferret papillary muscle in the presence of 100 uM nadolol; B-Blocked; assay type: functional, tissue-based; conditions: Muscle tissue
# Procedure, shortened: (§4)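 Ferret papillary muscle dose-response repeated in the presence of 100 μM nadolol. A rise of at least 1 order of magnitude in the measured C20 was scored as a blocked inotropic response.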
# Cavia porcellus [8] = species: Cavia porcellus; assay: Chronotropic effect of histamine at 5 ug/mL in guinea pig atrium; NR-Not reached; assay type: functional, Cardiac atrium
# [9] = dP/dt value of the compound; assay type: functional; parameters: unit not given here
# Rattus norvegicus [10] = assay: In vivo effect on gastric acid secretion in rat was determined after subcutaneous administration; NC-No change; assay type: functional, organism-based; conditions: Stomach
# Procedure, shortened: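 Rats, subcutaneous dosing, gastric acid secretion stimulation. ED50 is the dose giving a 50% increase in acid secretion over control. Reported as mean ± SEM of three separate dose-response determinations.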
# Cavia porcellus [11] = species: Cavia porcellus; assay: Contractile response of histamine at 0.5 ug/mL in guinea pig ileum; assay type: functional
# Procedure, shortened: (§5)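 Isolated guinea pig ileum, H1 activity. Value is the concentration giving 50% of the contractile response of histamine at 0.5 μg/mL, taken from dose-response curves. Reported as mean ± SEM of three separate dose-response determinations. Response sensitivity checked with mepyramine.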
# Cavia porcellus [12] = species: Cavia porcellus; assay: In vitro contractile response of histamine at 0.5 ug/mL in guinea pig ileum; assay type: functional; procedure, shortened: as §5
# Cavia porcellus [13] = species: Cavia porcellus; assay: In vitro chronotropic effect of histamine at 5 ug/mL in guinea pig atrium; assay type: functional; conditions: Cardiac atrium
# Procedure, shortened: (§6)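 Spontaneously beating guinea pig right atria. Value is the concentration giving 50% of the chronotropic effect of histamine at 5 μg/mL, taken from dose-response curves. Reported as mean ± SEM of three separate dose-response determinations. Response sensitivity checked with cimetidine.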
# Mustela putorius furo [14] = species: Mustela putorius furo; assay: (§7) In vitro inotropy blocking studies in ferret papillary muscle in the presence of 100 uM nadolol; NB-Not Blocked; assay type: functional, tissue-based; conditions: Muscle tissue; procedure, shortened: as §4
# Mustela putorius furo [15] = species: Mustela putorius furo; assay: (§8) In vitro inotropy blocking studies in ferret papillary muscle in the presence of 10 uM cimetidine; B-Blocked; assay type: functional, tissue-based; conditions: Muscle tissue; procedure, shortened: as §2
# [16] = dp/dt value of the compound; assay type: functional; procedure, shortened: as §3
# Rattus norvegicus [17] = assay: In vivo effect on gastric acid secretion in rat was determined after subcutaneous administration; assay type: functional; conditions: Stomach, sc
# Procedure, shortened: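 Rats, subcutaneous dosing, gastric acid secretion measured by the method of Hagiwara and co-workers. ED50 = dose giving a 50% increase in acid secretion over control. Mean ± SEM of three separate dose-response determinations.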
# Mustela putorius furo [18] = species: Mustela putorius furo; assay: as §8; assay type: functional, tissue-based; conditions: Muscle tissue; remark: listed apart in the source
# Mustela putorius furo [19] = species: Mustela putorius furo; assay: as §7; assay type: functional, tissue-based; conditions: Muscle tissue; remark: listed apart in the source
# Procedure, shortened: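 Ferret papillary muscle inotropic dose-response curves repeated in the presence of each antagonist (nadolol at 100 μM). A rise in C20 of at least one order of magnitude was scored as a blocked response.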
# Cavia porcellus [20] = species: Cavia porcellus; assay: Chronotropic effect of histamine at 5 ug/mL in guinea pig atrium; assay type: functional, Cardiac atrium; procedure, shortened: as §6
# Cavia porcellus [21] = assay: In vivo percent change in heart rate in guinea pig was determined at a dose of 30 mg/kg/h; assay type: functional; procedure, shortened: as §3
# Cavia porcellus [22] = assay: In vivo percent change in total acid secretion in guinea pig was determined at a dose of 30 mg/kg/h; assay type: functional; procedure, shortened: as §3
# Cavia porcellus [23] = assay: In vivo percent change in airway overflow in guinea pig was determined at a dose of 30 mg/kg/h; assay type: functional
# Cavia porcellus [24] = assay: In vivo percent change in heart rate in guinea pig was determined at a dose of 10 mg/kg/hr; assay type: functional; procedure, shortened: as §3
# Cavia porcellus [25] = assay: In vivo percent change in heart rate in guinea pig was determined at a dose of 1 mg/kg/h; assay type: functional
# Cavia porcellus [26] = assay: In vivo percent change in total acid secretion in guinea pig was determined at a dose of 1 mg/kg/h; assay type: functional
# Cavia porcellus [27] = assay: In vivo percent change in mean arterial pressure in guinea pig was determined at a dose of 1 mg/kg/h; assay type: functional, Artery
# Cavia porcellus [28] = assay: In vivo percent change in airway overflow in guinea pig was determined at a dose of 1 mg/kg/h; assay type: functional
# Mustela putorius furo [29] = species: Mustela putorius furo; assay: Concentration of compound which gives 20% increase in the force contraction in ferret papillary muscle; NR-Not reached; assay type: functional, tissue-based; conditions: Muscle tissue; procedure, shortened: as §1
smiles,measurement,setting,value
O=C(c1ccccc1)N1CCC(NCCc2c[nH]cn2)CC1,C20,[1],>27 uM l-1
CCCCCCCN(C)CCc1c[nH]cn1,C20,[2],>57 uM l-1
CC(CCc1ccc(O)cc1)N(C)CCc1c[nH]cn1 (stereo not given),C20,[1],0.13 uM l-1 and 0.16 uM l-1
same,Activity,Mustela putorius furo [3],Not blocked
same,Change,Cavia porcellus [4],39%
same,Change,Cavia porcellus [5],22%
same,Change,Cavia porcellus [6],5%
same,Activity,Mustela putorius furo [7],Blocked
same,EC50,Cavia porcellus [8],Not reached
same,dP/dt,[9],29
same,ED50,Rattus norvegicus [10],inactive
same,EC50,Cavia porcellus [11],128 uM l-1
NCCc1c[nH]cn1 [HISTAMINE],EC50,Cavia porcellus [12],0.24 µM
same,EC50,Cavia porcellus [13],0.98 µM
same,Activity,Mustela putorius furo [14],inactive
same,Activity,Mustela putorius furo [15],Active
same,dP/dt,[16],132
same,ED50,Rattus norvegicus [17],2.7 mg/kg
same,C20,[2],0.42 uM l-1
NC(C/C=C/c1ccccc1)Cc1c[nH]cn1 (stereo not given),C20,[1],13 uM l-1
same,Activity,Mustela putorius furo [18],Blocked
same,Activity,Mustela putorius furo [19],Not blocked
same,EC50,Cavia porcellus [20],184 uM l-1
same,Change,Cavia porcellus [21],5%
same,Change,Cavia porcellus [22],169%
same,dP/dt,[9],68
same,ED50,Rattus norvegicus [10],inactive
same,EC50,"Cavia porcellus [11]; Cavia porcellus, Ileum, read-out: EC50",7.23 µM
same,Change,Cavia porcellus [23],45%
CN(CCc1c[nH]cn1)Cc1ccco1,C20,[1],6.7 uM l-1
same,Activity,Mustela putorius furo [18],Blocked
same,Activity,Mustela putorius furo [19],Not blocked
same,Change,Cavia porcellus [4],51%
same,Change,Cavia porcellus [24],-8%
same,Change,Cavia porcellus [5],221%
same,Change,Cavia porcellus [6],-22%
same,EC50,Cavia porcellus [8],Not reached
same,dP/dt,[9],-6
same,EC50,Cavia porcellus [11],165 uM l-1
same,ED50,Rattus norvegicus [17],15.3 mg/kg
CN(CC/C=C/c1ccccc1)CCc1c[nH]cn1,Activity,Mustela putorius furo [3],Not blocked
same,Activity,Mustela putorius furo [7],Blocked
c1coc(CNCCCc2c[nH]cn2)c1,C20,[1],33 uM l-1
O=C(NCCNCCc1c[nH]cn1)c1ccccc1,C20,[1],>66 uM l-1
CN(C)CCCSC(=N)N [DIMAPRIT],EC50,Cavia porcellus [12],10.4 µM
same,Change,Cavia porcellus [25],19%
same,Activity,Mustela putorius furo [18],Blocked
same,Activity,Mustela putorius furo [19],Not blocked
same,EC50,Cavia porcellus [13],4.6 µM
same,Change,Cavia porcellus [26],91%
same,Change,Cavia porcellus [27],-25%
same,dP/dt,[9],93
same,ED50,Rattus norvegicus [17],3.1 mg/kg
same,Change,Cavia porcellus [28],11%
Cc1[nH]cnc1CCNCCNC(=O)c1ccncc1,C20,Mustela putorius furo [29],Not reached
CCN(CCc1c[nH]cn1)C(C)CCc1ccc(O)cc1 (stereo not given),C20,[1],4 uM l-1 and 6 uM l-1
same,Activity,Mustela putorius furo [18],Blocked
same,Activity,Mustela putorius furo [7],Blocked
c1coc(CNCCc2c[nH]cn2)c1,C20,[1],27 uM l-1
same,Activity,Mustela putorius furo [7],Blocked
